From publication PMC4407950 (Journal of Clinical Pharmacology, 2014)
Where two headings read alike, the source gives them in different places.

Legend:
[1] = assay type: in vivo, human; conditions: for AUC(0–∞), ratio of geometric least-squares means (90% confidence interval) / C24, ratio of geometric least-squares means (90% confidence interval) / Cmax, ratio of geometric least-squares means (90% confidence interval) / reduction of plasma dolutegravir AUC(0–∞) / reduction of plasma dolutegravir C24 / reduction of plasma dolutegravir Cmax: fasted; for Tmax: human, plasma, oral, median (range)
Procedure, shortened: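 Healthy adults were randomized to 2 cohorts of 4 treatments: test compound 50 mg single dose fasted, then with calcium supplement (1,200 mg) or iron supplement (324 mg) fasted, with a ~30% fat meal, or 2 h before the supplement fasted. Washout was ≥7 days. K2EDTA plasma was sampled predose to 48 h. Noncompartmental parameters were log-transformed and fitted by mixed model, giving geometric LS mean ratios with 90% CI.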

[2] = Safety evaluation; assay type: in vivo, human; conditions: for subjects who experienced AEs: six subjects
Procedure, shortened: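 Subjects were housed from Day −1 to Day 3 of each crossover period. Each period included serum chemistry, hematology, urinalysis, vital signs and 12-lead ECG. Adverse events were monitored through the treatment phase and at follow-up 7–14 days after the last dose.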

[3] = cited from earlier work
[4] = in the absence of added supplement; cited from earlier work
[5] = Dolutegravir 2 h prior + CC, fasted vs. dolutegravir alone
[6] = Dolutegravir 2 h prior + FF, fasted vs. dolutegravir alone
[7] = Dolutegravir + CC, fasted vs. dolutegravir alone
[8] = Dolutegravir + CC, fed vs. dolutegravir + CC
[9] = Dolutegravir + CC, fed vs. dolutegravir alone
[10] = Dolutegravir + FF, fasted vs. dolutegravir alone
[11] = Dolutegravir + FF, fed vs. dolutegravir + FF
[12] = Dolutegravir + FF, fed vs. dolutegravir alone
[13] = co-administered with calcium carbonate 1,200 mg
[14] = co-administered with ferrous fumarate 324 mg
[15] = Maalox 2 hours after dolutegravir administration
[16] = concurrent administration of Maximum Strength Maalox, fasted

For `C[C@@H]1CCO[C@H]2Cn3cc(C(=O)NCc4ccc(F)cc4F)c(=O)c(O)c3C(=O)N12` [Dolutegravir], the “AUC(0–∞), ratio of geometric least-squares means (90% confidence interval)” value (from here on “AUC(0–∞), ratio … (90% confidence interval)”) [1, 5] was 0.94 (0.72, 1.23), the “C24, ratio of geometric least-squares means (90% confidence interval)” value (from here on “C24, ratio … (90% confidence interval)”) [1, 5] was 0.90 (0.68, 1.19) and the “Cmax, ratio of geometric least-squares means (90% confidence interval)” value (“Cmax, ratio … (90% confidence interval)” for short) [1, 5] was 1.00 (0.78, 1.29). The “AUC(0–∞), ratio … (90% confidence interval)” value [1, 6] was 0.95 (0.77, 1.15), the “C24, ratio … (90% confidence interval)” value [1, 6] was 0.92 (0.74, 1.13) and the “Cmax, ratio … (90% confidence interval)” value [1, 6] was 0.99 (0.81, 1.21). The “AUC(0–∞), ratio … (90% confidence interval)” value [1, 7] was 0.61 (0.47, 0.80), the “C24, ratio … (90% confidence interval)” value [1, 7] was 0.61 (0.47, 0.80) and the “Cmax, ratio … (90% confidence interval)” value [1, 7] was 0.63 (0.50, 0.81). For the same molecule, the “AUC(0–∞), ratio … (90% confidence interval)” value [1, 8] was 1.78 (1.36, 2.33), the “C24, ratio … (90% confidence interval)” value [1, 8] was 1.76 (1.33, 2.33) and the “Cmax, ratio … (90% confidence interval)” value [1, 8] was 1.70 (1.32, 2.18). For the same molecule, the “AUC(0–∞), ratio … (90% confidence interval)” value [1, 9] was 1.09 (0.84, 1.43), the “C24, ratio … (90% confidence interval)” value [1, 9] was 1.08 (0.81, 1.42) and the “Cmax, ratio … (90% confidence interval)” value [1, 9] was 1.07 (0.83, 1.38). For the same molecule, the “AUC(0–∞), ratio … (90% confidence interval)” value [1, 10] was 0.46 (0.38, 0.56), the “C24, ratio … (90% confidence interval)” value [1, 10] was 0.44 (0.36, 0.54) and the “Cmax, ratio … (90% confidence interval)” value [1, 10] was 0.43 (0.35, 0.52). The “AUC(0–∞), ratio … (90% confidence interval)” value [1, 11] was 2.14 (1.76, 2.61), the “C24, ratio … (90% confidence interval)” value [1, 11] was 2.28 (1.85, 2.81) and the “Cmax, ratio … (90% confidence interval)” value [1, 11] was 2.41 (1.97, 2.94). The “AUC(0–∞), ratio … (90% confidence interval)” value [1, 12] was 0.98 (0.81, 1.20), the “C24, ratio … (90% confidence interval)” value [1, 12] was 1.00 (0.81, 1.23) and the “Cmax, ratio … (90% confidence interval)” value [1, 12] was 1.03 (0.84, 1.26). The “reduction of plasma dolutegravir AUC(0–∞)” value [1, 13] was 39%, the “reduction of plasma dolutegravir C24” value [1, 13] was 39% and the “reduction of plasma dolutegravir Cmax” value [1, 13] was 37%. For the same molecule, the “reduction of plasma dolutegravir AUC(0–∞)” value [1, 14] was 54%, the “reduction of plasma dolutegravir C24” value [1, 14] was 56% and the “reduction of plasma dolutegravir Cmax” value [1, 14] was 57%. For the same molecule, the “plasma exposures, dose separation” value ([1]; dolutegravir fasted 2 hours prior to calcium carbonate or ferrous fumarate) was “counteracted the effect”, the “plasma exposures, co-administration with supplement and a meal” value ([1]; dolutegravir with calcium carbonate or ferrous fumarate, fed (moderate-fat meal)) was “counteracted the effect” and the Tmax ([1]; dolutegravir 50 mg + calcium carbonate 1,200 mg, fed (moderate-fat meal), n = 11) was 3 h. For the same molecule, the Tmax ([1]; dolutegravir 50 mg + ferrous fumarate 324 mg, fed (moderate-fat meal), n = 10) was 3.5 h, the “increase of dolutegravir AUC by a moderate-fat meal” value (from here on “increase of dolutegravir AUC”) ([1]; in the presence of calcium carbonate) was 78% and the “increase of dolutegravir AUC” value ([1]; in the presence of ferrous fumarate) was 114%. The “effect of co-administration on tmax of dolutegravir” value ([1]; with calcium carbonate or ferrous fumarate) was “no effect”, the “subjects who experienced AEs” value ([2]; Cohort 1 (calcium carbonate)) was 50% and the “subjects who experienced AEs” value ([2]; Cohort 2 (ferrous fumarate)) was 50%. For the same molecule, the “severity of all adverse events” value ([2]; both cohorts) was “Grade 1”, the “changes in mean or median hematology or clinical chemistry values” ([2]; human, in vivo) was “No consistent, treatment-related, or clinically significant changes” and the “changes in vital signs or ECGs” value ([2]; human, in vivo) was “No clinically significant changes”. For the same molecule, the “decrease of dolutegravir mean AUC” value [3, 15] was 26%, the “decrease of dolutegravir mean C24” value [3, 15] was 30% and the “decrease of dolutegravir mean Cmax” value [3, 15] was 18%. The “effect of omeprazole on dolutegravir exposure” value ([3]; clinical study in humans) was “no effect”, the “decrease of dolutegravir mean AUC” value [3, 16] was 74% and the “decrease of dolutegravir mean C24” value [3, 16] was 74%. The “decrease of dolutegravir mean Cmax” value [3, 16] was 72% and the “increase of dolutegravir AUC” value [4] was 41%.
